# Hits are enriched below; roughly 1.2% of the tested compounds scored in any of these assays.
# FXN GAA850 act – frataxin GAA850 promoter activation; 360,000 tested, 0.56% active; activation, % at 6 µM; HEK293 lucGAA850 FXN promoter luciferase reporter, 24 h; percent of 10 µM SAHA response;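 active = activation above the average of all compounds screened plus 3 SD, cutoff fixed separately per campaign, cut at about 7.5% in these data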;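 note: 0% = DMSO wells and 100% = 10 µM SAHA wells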
# procasp7 counter – counter-screen for procaspase-3 activators: activators of human procaspase-7; P55210; activation, % at 8.5 µM; recombinant procaspase-7, Ac-DEVD-pNA absorbance 405 nm; D23A/D198A/D206A triple mutant, cannot self-cleave; scale: DMSO 0, 5 µM enzyme 100; 330,000 tested, 0.093% active;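 active = percent activation above the screen-wide mean plus 3 SD, cut at about 25% in these data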
#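 Detection: p-Nitroaniline absorbance at 405 nm, read at 0 and 120 min; system: Uncleavable procaspase-7 mutant enzyme; evaluation: % activation from two-timepoint absorbance difference, scaled to controls; times: 1 h enzyme–compound preincubation and 2 h substrate reaction, both 25 °C; buffer or medium: Zinc-free HEPES pH 7.4 with 300 mM NaCl, 0.01% Triton X-100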
# Rce1 inhib – blocks yeast Ras-converting enzyme. Q03530. AID 2563. 290,000 tested, 0.27% active. yeast membranes, quenched prenylated peptide cleavage fluorescence. calls only;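 active = fall in fluorescence gain of 50% or more versus controls, with final raw signal at or below 3038400; inconclusive = same 50% fall but final raw signal above 3038400; inactive = fall in fluorescence gain under 50%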;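 note: plate controls were neutral control wells for no effect and wells lacking membranes for full effect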
# proCasp3 act – activates human procaspase-3 | 330,000 tested, 0.11% active | activation, % at 8.5 µM | recombinant procaspase-3 D3A, Ac-DEVD-pNA absorbance 405 nm | P42574;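 active = activation above the mean of all tested compounds plus 3 SD, cut at about 21% in these data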;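 note: 0% = DMSO alone and 100% = DMSO wells spiked with extra 5 µM PC-3 D3A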
#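 assay system = Procaspase-3 D3A mutant | signal = absorbance at 405 nm, 0 and 120 min | times = 1 h preincubation plus 2 h reaction at 25 °C | repeats = single replicate | read-out = % activation between DMSO and enzyme-spiked controls | medium = Zinc-free HEPES saline buffer with Triton X-100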
# Hep lipid drop – modulators of hepatic lipid droplet formation; AML12 mouse hepatocytes, oleate lipid droplets, BODIPY imaging; inhibition, % at 6.5 µM; 240,000 tested, 0.4% active; AID 1656;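 active = lipid droplet intensity inhibited by at least 50%, with more than 500 cells counted; inconclusive = wells with under 300 cells, treated as cytotoxic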
#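 Assay system: AML12 mouse liver cells | Compound dosing: One dose, 6.5 µM compound | Read-out basis: Droplet intensity reduction, % inhibition | Measured by: Fluorescence imaging, 20x objective, two fields per well | Schedule: Overnight treatment with compound plus oleate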
# p-CIP stab down – lowers stability of the mouse p/CIP coactivator protein. F442A p/CIP-EGFP cells, EGFP fluorescence, 16 h. decrease of EGFP signal, % at 10 µM. AID 1984. Q05BA5. 290,000 tested, 0.01% active;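 active = EGFP signal decrease of at least 30% at 10 µM or well 3 SD below plate mean, unless failing retest; inactive = the rest, including hits failing retest or dose response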
# Target sequence (Q05BA5 1-1403): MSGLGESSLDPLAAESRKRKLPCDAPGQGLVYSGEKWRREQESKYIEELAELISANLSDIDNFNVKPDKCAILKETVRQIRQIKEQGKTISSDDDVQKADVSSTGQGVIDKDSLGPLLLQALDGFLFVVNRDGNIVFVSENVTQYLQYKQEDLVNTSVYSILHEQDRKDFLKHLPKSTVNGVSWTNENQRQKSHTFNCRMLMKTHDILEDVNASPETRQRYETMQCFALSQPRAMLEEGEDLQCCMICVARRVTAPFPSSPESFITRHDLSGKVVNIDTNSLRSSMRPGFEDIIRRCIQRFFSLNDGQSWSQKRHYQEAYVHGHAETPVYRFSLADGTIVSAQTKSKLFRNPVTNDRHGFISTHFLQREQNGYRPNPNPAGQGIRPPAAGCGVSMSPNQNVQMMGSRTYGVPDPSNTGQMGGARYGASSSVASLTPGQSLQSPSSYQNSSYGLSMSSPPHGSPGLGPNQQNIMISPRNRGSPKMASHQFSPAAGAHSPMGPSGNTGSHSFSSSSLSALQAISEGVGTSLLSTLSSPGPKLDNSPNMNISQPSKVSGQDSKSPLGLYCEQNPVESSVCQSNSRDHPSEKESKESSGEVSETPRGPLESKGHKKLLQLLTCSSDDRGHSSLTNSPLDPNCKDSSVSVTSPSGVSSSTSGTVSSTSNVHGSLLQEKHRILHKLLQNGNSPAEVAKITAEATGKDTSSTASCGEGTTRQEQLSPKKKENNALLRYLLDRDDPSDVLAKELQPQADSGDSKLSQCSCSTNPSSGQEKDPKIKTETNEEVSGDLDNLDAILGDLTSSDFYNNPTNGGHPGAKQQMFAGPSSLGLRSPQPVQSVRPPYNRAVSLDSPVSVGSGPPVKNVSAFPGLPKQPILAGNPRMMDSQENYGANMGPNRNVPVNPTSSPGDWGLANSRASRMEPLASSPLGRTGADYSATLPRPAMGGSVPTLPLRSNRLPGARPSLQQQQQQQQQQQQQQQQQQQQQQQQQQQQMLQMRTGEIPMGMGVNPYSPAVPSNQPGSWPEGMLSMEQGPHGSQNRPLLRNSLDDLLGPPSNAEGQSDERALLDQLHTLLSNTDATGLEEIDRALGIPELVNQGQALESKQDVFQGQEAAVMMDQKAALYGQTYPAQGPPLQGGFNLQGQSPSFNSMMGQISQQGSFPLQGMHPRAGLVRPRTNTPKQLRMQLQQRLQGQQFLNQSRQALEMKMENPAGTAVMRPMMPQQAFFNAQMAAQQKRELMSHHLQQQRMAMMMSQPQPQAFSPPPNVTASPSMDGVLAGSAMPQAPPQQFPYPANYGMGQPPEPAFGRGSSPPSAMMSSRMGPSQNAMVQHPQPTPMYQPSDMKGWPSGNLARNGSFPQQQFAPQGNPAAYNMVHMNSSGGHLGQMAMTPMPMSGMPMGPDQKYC
# GAA30 counter – GAA30 FXN promoter activation counter-screen | activation, % at 6 µM | 1,900 tested, 66% active | AID 588350 | shares compounds with FXN GAA850 act | HEK293 lucGAA30 FXN promoter luciferase, 24 h; DMSO = 0%, 5 µM ipriflavone = 100%;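 active = mean activation above the mean of solvent-only control wells plus 3 SD, cut at about 22% in these data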;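 note: counterscreen of GAA850 promoter hits where activity marks nonselective or luminescence artifacts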
# GAA850 confirm – GAA850 FXN promoter activation confirmation; shares compounds with FXN GAA850 act; HEK293 lucGAA850 FXN promoter luciferase reporter, 24 h; 100% = activation by SAHA; activation, % at 6 µM; 1,900 tested, 86% active;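 active = mean activation above a set limit taken from the primary screen, cut at about 8% in these data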;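 note: 0% = DMSO wells and 100% = 10 µM SAHA wells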
# Starred values were filed as active, the others as inactive; i = inactive; ? = inconclusive; . = no result shown.
SMILES,FXN GAA850 act,procasp7 counter,Rce1 inhib,proCasp3 act,Hep lipid drop,p-CIP stab down,GAA30 counter,GAA850 confirm
COc1ccc(-c2[nH]c(-c3ccc(Cl)cc3)nc2SCC(=O)Nc2nccs2)cc1,18.6*,7.4,i,7.2,-3.1,-10.7,8.8,8.9*
CCc1sc(C(=O)Nc2ccc3c(c2)OCCO3)cc1Br,8.0*,-5.0,i,-0.3,-32.9,-7.8,111.4*,41.4*
C=C1C(=O)O[C@H]2[C@H]1[C@H](OC(=O)/C(C)=C\C)C[C@]1(CO1)[C@@H]1[C@H](OC(C)=O)C=C(C)[C@]21O,11.9*,.,.,.,.,.,4.3,17.3*
C[C@H](CO)N1C[C@H](C)[C@H](CN(C)S(=O)(=O)c2ccc(Cl)cc2)OCc2ccccc2-c2c(n(C)c3ccccc23)C1=O,12.3*,.,.,.,.,.,5.5,9.8*
Cc1nn(-c2ccccc2)c(Cl)c1/C=N/NC(=O)c1ccnn1C,7.7*,-7.3,i,8.4,16.4,-7.1,116.5*,42.4*
CC(=O)Nc1sc2c(c1-c1nc3ccccc3s1)CCN(C(C)C)C2,33.8*,5.2,.,-0.7,-35.1,-268.1,-33.1,90.5*
CCCn1c2ccccc2c2nnc(SCCN3CCOCC3)nc21,3.3,-15.8,i,-6.9,-0.6,-2.6,.,.
CCN(C[C@H]1N[C@@](CC)(C(=O)OC)[C@H]2C(=O)N(Cc3ccccc3)C(=O)[C@@H]12)S(=O)(=O)c1ccc(OC(F)(F)F)cc1,11.5*,-2.9,.,7.9,.,.,21.3,10.1*
C=CCN1C(=O)c2ccc(C(=O)N(CCOC)c3c(N)n(CCCC)c(=O)[nH]c3=O)cc2C1=O,0.9,0.4,i,-2.1,.,.,.,.
CC(C)CNC(=O)c1cccc(NC(=O)c2ccc3c(c2)C(=O)N(C)C3=O)c1,-0.5,8.0,i,3.3,-10.0,-4.0,.,.
Cc1cc(C)n(-c2nc(Nc3ccccc3)nc(-n3nc(C)cc3C)n2)n1,-0.8,1.7,i,-3.6,.,-14.7,.,.
CCN(CC)CC(=O)Nc1c2c(nc3ccccc13)N(C)CC2,1.5,-6.3,i,7.2,-9.7,2.8,.,.
Cc1nn(-c2ccccc2)c(Cl)c1/C=N/NC(N)=O,5.3,-6.5,i,-6.6,-2.7,7.7,.,.
CCCNC(=O)c1ccccc1NC(=O)c1ccccc1N(C)S(=O)(=O)c1ccc(C)cc1,8.1*,.,i,.,-27.9,-4.2,2.1,10.7*
CC(=Nc1ccc(Br)cc1)c1sc2ccccc2c1O,7.9*,-6.5,i,-10.2,5.8,-8.4,116.0*,36.2*
Cn1nc(NC(=O)C(F)(F)F)c2ncc(-c3ccc(Cl)cc3)nc21,6.8,8.8,i,10.6,-1.3,-1.6,.,.
Cc1ccccc1CCN(C(=O)c1csnn1)C(C(=O)NC1CCCC1)c1ccncc1 (centres undefined),14.0*,-0.1,i,1.2,-17.9,-6.8,18.9,7.4
O=C(NCCc1c[nH]c2ccccc12)c1c(Cl)nc2sccn12,7.7*,-1.2,.,3.3,.,-2.1,46.0*,22.9*
CC(=O)c1ccccc1NC(=O)c1cc(S(=O)(=O)N2CCOCC2)ccc1N1CCCC1,-0.5,-12.7,.,8.1,.,.,.,.
Cc1cc2[nH]c3c(c[n+](C)c4ccccc34)c2cc1C,10.5*,-14.0,i,-8.8,-81.4,-6.0,-14.0,95.0*
COc1ccc(C(=O)/C=C/Nc2cccc(C)n2)cc1OC,11.2*,-2.8,i,-5.2,.,-27.9,117.4*,46.0*
c1ccc(Nc2nc(-c3cccs3)cs2)nc1,4.3,-2.4,i,6.5,15.8,8.7,.,.
CC(=O)OCC1OC(n2c(-c3ccc(Cl)cc3)ccc(C#N)c2=S)C(OC(C)=O)C(OC(C)=O)C1OC(C)=O (centres undefined),-2.7,.,.,.,.,.,.,.
CCOC(=O)c1c(CSC(=N)N)n(-c2ccc(C)cc2)c2cc(Br)c(OC(C)=O)cc12,12.5*,3.5,i,2.2,.,2.5,-10.2,38.0*
OC[C@@H]1CN(Cc2cccnc2)C[C@H](n2cnc3c(N4CCN(c5ccccc5)CC4)ncnc32)O1,-0.5,.,.,.,.,.,.,.
SMILES,FXN GAA850 act,procasp7 counter,Rce1 inhib,proCasp3 act,Hep lipid drop,p-CIP stab down,GAA30 counter,GAA850 confirm
Cc1ccc(N2C(=O)CS/C2=N\C(=S)Nc2ccccc2)cc1,0.7,-19.0,i,-10.7,-5.2,-10.5,.,.
CCc1nc2ccc(C(=O)Nc3cc(-c4ccccc4)ccc3OC)cn2c1N(CCN(C)C)CC1CC1,-5.9,.,.,.,.,.,.,.
c1ccc(CSc2nnc3ccc(-c4ccncc4)nn23)nc1,3.2,6.4,i,4.4,7.9,-0.3,.,.
CC(=O)OCC=C1CCC2C3CC(C)C4=CC(=O)CCC4(C)C3C(O)CC12C (centres undefined),-2.0,.,.,.,.,.,.,.
Cn1c(=O)cc(SCC(=O)NCCC2=CCCCC2)c2ccc(Cl)cc21,3.0,8.5,i,1.1,-20.3,-10.3,.,.
COc1ccc(C[C@H]2CN3C(=NC[C@@H]3Cc3ccccc3)N2CCNC(=O)c2ccc(C)c(Br)c2)cc1,-8.6,-2.7,i,2.4,-24.1,5.1,.,.
c1ccc(Nc2ncnc3c2oc2ccccc23)cc1,2.6,6.6,i,-6.4,5.5,-13.3,.,.
COc1nc(N)nc(NC23CC4CC(CC(C4)C2)C3)n1,9.2*,3.4,.,-1.6,1.7,1.2,57.3*,19.9*
CCS(=O)(=O)N1Cc2ccccc2CC1C(=O)Nc1nc(C)cs1 (centres undefined),7.9*,5.1,.,5.2,-15.5,5.1,79.5*,33.0*
Cc1ccccc1CSc1nnc2ccc(-c3ccncc3)nn12,7.7*,3.3,i,-3.5,18.4,2.7,29.6*,12.5*
CCOC(=O)c1sc(Nc2ccccc2Cl)nc1C,9.9*,-1.1,i,-5.2,-2.5,-7.4,102.5*,39.8*
Cc1ccc(Cl)cc1NC(=O)NCc1cccnc1,-0.8,.,i,.,-3.7,2.2,.,.
Cn1cc(CN2CCC(C(=O)NC(c3ccc(-c4ccccc4)cc3)c3cnccn3)CC2)c2ccccc21 (centres undefined),-3.0,.,.,.,.,.,.,.
CN(C)c1ccc(Cc2cc3c(O)ccc(O)c3cc(Cc3ccc(N(C)C)cc3)c2=O)cc1,14.2*,.,.,.,.,.,16.1,23.0*
CCOc1ccc(CCNC(=O)COC(=O)c2ccc(Cl)nc2)cc1OCC,1.6,-0.5,i,19.8,.,.,.,.
N#CCCN1CCN(C(=S)c2ccc(-c3cccc(Cl)c3)o2)CC1,8.6*,-2.0,i,-2.1,.,-11.1,74.2*,31.1*
CCOC(=O)Nc1ccc2c(c1)C(=NNC(=S)NC)c1ccccc1-2,13.7*,.,.,.,.,.,48.1*,20.2*
